Screening data: PubChem BioAssay, several laboratories
ERa coact pot = enhances coactivator binding to human estrogen receptor alpha. P03372. TR-FRET ERalpha-LBD/SRC-Cy5 coactivator binding, 2 h; 100 = basal binding, no effect. AID 639. coactivator binding (% of control), % at 25.6 µM. 86,000 tested, 1.3% active; in the data active means activity above about 200%;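 further: binding measured in presence of low estradiol as agonist stimulus; 0% = peptide alone without receptor and 100% = receptor with peptide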
Target sequence (P03372 whole entry, looked up, the tested form may be a part): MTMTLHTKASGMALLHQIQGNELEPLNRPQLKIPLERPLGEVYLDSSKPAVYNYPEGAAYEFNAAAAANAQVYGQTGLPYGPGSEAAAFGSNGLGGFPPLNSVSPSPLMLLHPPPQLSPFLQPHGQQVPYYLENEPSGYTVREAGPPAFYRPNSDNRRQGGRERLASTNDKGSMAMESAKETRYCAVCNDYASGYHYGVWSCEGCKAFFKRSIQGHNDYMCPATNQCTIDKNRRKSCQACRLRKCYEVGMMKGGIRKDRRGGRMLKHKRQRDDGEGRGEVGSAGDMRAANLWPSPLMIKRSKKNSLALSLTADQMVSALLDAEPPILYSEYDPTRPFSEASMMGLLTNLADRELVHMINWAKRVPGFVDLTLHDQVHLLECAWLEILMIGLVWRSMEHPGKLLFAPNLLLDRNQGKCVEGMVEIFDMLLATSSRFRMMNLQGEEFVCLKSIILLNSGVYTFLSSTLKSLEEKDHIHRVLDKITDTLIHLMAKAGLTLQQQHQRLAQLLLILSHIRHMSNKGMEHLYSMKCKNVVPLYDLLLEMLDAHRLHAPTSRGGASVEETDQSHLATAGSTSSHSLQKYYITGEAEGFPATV
ERa SRC1 inh = blocks coactivator binding to human estrogen receptor alpha | P03372 | TR-FRET ER-alpha LBD / SRC-1 peptide, estradiol-bound | inhibition, % at 25.6 µM | 86,000 tested, 1.7% active | AID 629; in the data active means inhibition above about 50%;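 further: 0% = receptor plus peptide control and 100% = peptide only without receptor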
BAP1 inh = blocks human BAP1 ubiquitin-AMC hydrolysis | 72,000 tested, 0.48% active | AID 436 | calls only at 20 µM | recombinant BAP1, Ub-AMC hydrolysis fluorescence kinetic; active compounds read low | Q92560;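 active means activity remaining at or below 50% of control, provided the compound also passes the data quality filters; inactive means the rest, including low values that fail the filters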;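 further: 100% = DMSO wells rate and 0% = substrate alone blank rate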
ERb coact inh = ER-beta (human) coactivator binding inhibition | TR-FRET ER-beta LBD / SRC1-Cy5 peptide binding; receptor agonist-loaded with 1 µM estradiol | 86,000 tested, 1.3% active | inhibition, % at 25.6 µM | Q92731;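 active means compounds whose percent inhibition of the receptor-coactivator binding signal exceeds about 50% in the single-dose screen, limit read from the data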;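 further: 0% = receptor plus peptide wells without compound and 100% = peptide-only wells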
RORa activator = activates the human nuclear receptor RORA; P35398; CHO-K1 Gal4-RORA LBD luciferase reporter, luminescence; percent increase over mock-subtracted basal signal; activation, % at 10 µM; 65,000 tested, 1.5% active;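 active means activation above the mean of all tested compounds plus 3 SD, cut at about 49% in these data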;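 further: 0% = DMSO-treated RORA cells and 100% = added signal equal to DMSO minus mock-transfected cells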
SF1 activator = activates the human nuclear receptor SF-1. Q13285. CHO-K1 Gal4-SF-1 LBD luciferase reporter; % increase over DMSO SF-1-specific signal. activation, % at 10 µM. 65,000 tested, 1.9% active. AID 522;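 active means activation above the mean activation of all tested compounds plus 3 SD, cut at about 50% in these data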
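Material: CHO-K1 cells with Gal4–hSF-1 LBD chimera plus Gal4-driven luciferase / Input: 4,000 CHO-K1 cells per well / Incubation: compound exposure 20 h at 37 °C / Signal: luminescence read 15 min after SteadyLite luciferase reagent, after room-temperature equilibration / Read-out: percent activation versus DMSO / Benchmarks: DMSO negative control and −SF1 background wells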
Starred values were filed as active, the others as inactive; i = inactive; · = no result given; [ ] = remark or other dose. Compounds with a hit are over-represented: about 5.1% of the library has one in this group of screens.

SMILES | ERa coact pot | ERa SRC1 inh | BAP1 inh | ERb coact inh | RORa activator | SF1 activator
Cc1ccc(NC(=O)c2ccc([N+](=O)[O-])cc2)c(Br)c1 | · | · | i | · | · | ·
O=C(Cc1cccs1)Nc1cccc(C(=O)Nc2ccco2)c1 | 103 | -1 | i | -2 | -6 | 5
Oc1ccc(-c2nnc(SCC3CCCCC3)o2)cc1 | 98 | 8 | i | 0 | 59* | 64*
Cc1cnc(C(=O)Nc2ccc3c(c2)CCC3)cn1 | 79 | 32 | i | 50 | 30 | 40
CC(=O)Nc1ccc(N=Cc2nc(-c3ccc(C)cc3)oc2O)cc1 | 61 | 81* | i | 51* | -19 | 9
COc1cc2c3nnc(-c4ccc(F)cc4)c-3cn(Cc3ccccc3)c2cc1OC | 424*[fluorescence artefact?] | 33 | · | 39 | · | ·
Cn1c(=O)c2c(nc(CN3CCc4ccccc4C3)n2Cc2ccc(F)cc2)n(C)c1=O | 111 | -5 | i | -5 | -11 | 4
Cc1cc(NS(=O)(=O)c2ccc(Nc3nc(-c4sc(N)nc4C)cs3)cc2)no1 | 55 | 22 | i | 56*[fluorescence artefact?] | -9 | 12
COc1cc(S(=O)(=O)NC(C)C)ccc1Cl | 89 | 65*[fluorescence artefact?] | · | 2 | · | ·
CCOC(=O)c1c(NC(=O)c2ccc(OC)cc2OC)sc2c1CCC2 | · | · | i | · | · | ·
Cc1nnc(Sc2nc3c(c(=O)n(C)c(=O)n3C)n2Cc2ccccc2Cl)s1 | 102 | 64*[fluorescence artefact?] | i | 1 | -6 | -23
CC1=C(C(=O)OCCOc2ccccc2)C(c2ccccc2)NC(=O)N1 (configuration not stated) | · | · | i | · | · | ·
O=C(NC1CC1)c1cc2c(s1)-c1ccccc1OC2 | 121 | 1 | i | -5 | 32 | 18
CCn1c(-c2ccc(N)cc2)nc2ccccc21 | 89 | -1 | i | 3 | 50* | 37
COC(=O)c1ccc(COc2ccc3c4c(c(=O)oc3c2)CCC4)o1 | 240*[fluorescence artefact?] | 37 | i | 19 | -1 | 5
CC(C)N1CC2(c3ccccc31)N1CC3(C)CN2CC(C)(C1)C3=O (configuration not stated) | · | · | i | · | · | ·
O=C(Nc1ccc(NC(=O)C2CC2)nc1)c1ccccn1 | 119 | -4 | · | -4 | 8 | 13
C=CCn1c(-c2ccc(OC)cc2)nc2ccccc21 | 105 | -6 | i | -5 | 42 | 41
OC1CCCCC1Sc1nc2ccccc2s1 (configuration not stated) | 107 | -2 | i | -10 | 30 | 59*
O=C(NC1CCCCC1)c1cc2nc(-c3ccco3)cc(C(F)(F)F)n2n1 | 96 | 9 | · | -6 | 16 | 11
CCn1c(N)nc2ccccc21 | 107 | -3 | i | 2 | 10 | 19
Cn1c(SCc2nc3ccccc3s2)nnc1-c1cccs1 | 110 | 2 | i | 7 | -3 | 21
Cc1nnc(NC(=O)c2ccccc2[N+](=O)[O-])s1 | · | · | i | · | · | ·
Cc1ccc2nc(C(C)O)[nH]c2c1 (configuration not stated) | 92 | -9 | · | -13 | · | ·
Cc1ccc2c(COC(=O)c3cnc(C)cn3)cc(=O)oc2c1 | 94 | 2 | i | -2 | -22 | -8
SMILES | ERa coact pot | ERa SRC1 inh | BAP1 inh | ERb coact inh | RORa activator | SF1 activator
Cc1ccc(C2C(C#N)=C(N)SC(N)=C2C#N)o1 | 28 | 50 | i | 67*[fluorescence artefact?] | 2 | -9
CSc1ccc(S(=O)(=O)NCc2ccccc2)cc1 | 96 | -4 | · | -15 | · | ·
COc1cccc(-n2nnc3c(=O)n(Cc4ccc(Br)cc4)cnc32)c1 | 354*[fluorescence artefact?] | 52*[fluorescence artefact?] | i | 34 | -7 | 4
Cc1nnc(SCc2cc(=O)oc3cc(O)ccc23)s1 | · | · | i | · | · | ·
CC(C)(C)c1cc(NC(=O)C2CCCO2)no1 (configuration not stated) | 101 | -8 | i | -7 | 8 | 70*
CCOC(=O)Cn1cnc2sc3c(c2c1=O)CCC3 | 86 | 64*[fluorescence artefact?] | i | 70* | -5 | 2
O=C1c2ccccc2-c2c1cccc2C(=O)N1CCOCC1 | 110 | -3 | · | 56*[fluorescence artefact?] | · | ·
OC(c1ccccc1)c1nc2ccccc2s1 (configuration not stated) | 112 | -4 | i | 3 | 10 | 6
Cc1cc(NC(=O)CSc2nnc(-c3ccco3)o2)no1 | 255*[fluorescence artefact?] | 2 | i | 0 | -15 | 0
C=CCNC(=O)Nc1ccc2oc(C)nc2c1 | 110 | 15 | · | 86*[fluorescence artefact?] | -22 | -6
CCCCCCC(=O)c1c(C)[nH]c(C(=O)OCC)c1C | 102 | 1 | i | -3 | 9 | 53*
O=C(Nc1ccc(Br)cc1)c1ccco1 | 101 | -3 | · | 5 | · | ·
Cc1ccc2nc(/C(C#N)=C\c3ccc(N4CCCCC4)c([N+](=O)[O-])c3)[nH]c2c1 | 74 | 82* | · | 36 | · | ·
COc1nc(Nc2ccc(-c3nc4ccccc4o3)cc2)nc(N2CCOCC2)n1 | 73 | 62*[fluorescence artefact?] | · | -8 | -1 | -4
Oc1c(C(Nc2nc3ccccc3s2)c2ccco2)ccc2cccnc12 (configuration not stated) | 105 | 0 | · | 3 | 4 | -33
CCCCOc1ccc(-c2nnc(-c3ccncc3)o2)cc1 | 114 | 4 | i | 2 | 59* | 39
COc1cccc(Oc2cnc(N)nc2-c2ccc(OC)cc2O)c1 | 92 | -7 | i | -4 | 45 | 42
COc1ccc(Nc2nc(N3CCCC3)c3ccccc3n2)cc1 | 34 | 68*[fluorescence artefact?] | · | 6 | -10 | -24
COc1nc2cc(C)ccc2cc1-c1noc(-c2cccnc2)n1 | 189 | 50*[fluorescence artefact?] | i | 41 | -5 | -1
COc1ccc2oc(=Nc3ccccc3C)c(C(=O)NC(C)=O)cc2c1 | · | · | i | · | · | ·
CCn1c(SCC(=O)Nc2ccc(NC(=O)c3ccco3)c(OC)c2)nc2ccccc2c1=O | 154 | 65* | i | 43 | -11 | -18
CCC(C)(C)n1nnnc1C(c1cc2cc(OC)ccc2[nH]c1=O)N1CCc2ccccc21 (configuration not stated) | 94 | -1 | i | 3 | -11 | -4
CCN(CC)c1ccc2cc(-c3nnc(-c4ccccc4)o3)c(=O)oc2c1 | 194 | 48 | · | 32 | · | ·
O=C(Nc1cccc2nsnc12)c1ccc2c(c1)OCCO2 | 114 | -9 | i | -5 | 70* | 54*
COc1ccc(NC(=O)c2cc(-c3ccc(Br)cc3)nc3ccccc23)cc1 | · | · | i | · | · | ·
COc1ccc(/C=C/C(O)=C2/C(=O)N(C)C3(C)CC2c2ccccc2O3)cc1 (configuration not stated) | 95 | 63* | · | 27 | -10 | -25
O=C(NCCCn1ccnc1)c1cc(-c2cccs2)on1 | 112 | 0 | i | -5 | 92* | 67*
Nc1nnnn1/N=C/c1ccc(O)cc1 | 112 | -7 | · | -23 | · | ·
O=C(Cc1sc(-c2ccccc2Cl)nc1-c1ccccc1)Nc1ccccc1 | 235*[fluorescence artefact?] | 9 | · | -4 | · | ·
O=c1[nH]c(CN2CCN(c3ccccc3Cl)CC2)nc2ccsc12 | 104 | -6 | i | 1 | -1 | -6
